One block for each compound: values may come before it.
Experiments:
[1] = test system: Rattus norvegicus; test: Compound was evaluated in experiment 1 for High density lipoproteins at 3.0 (mg/kg) dose; type: functional
Procedure, shortened: (§1)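 Chronic model in male Sprague-Dawley rats (200-225 g). Rats were fed chow with peanut oil 5.5%, cholesterol 1.5% and cholic acid ad libitum for 2 weeks. Test article was given by gavage once daily (morning) in the second week, as a CMC/Tween aqueous suspension. Blood was taken by cardiac puncture under ether 24 h after the last dose. Plasma total, HDL and nonHDL cholesterol were measured with an Abbott VP analyzer using dextran sulfate precipitation, reported as mg/dL and % change from control. Controls were cholesterol-fed rats and rats switched to chow in week 2.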

[2] = test system: Rattus norvegicus; test: Compound was evaluated in experiment 1 for change in non High density lipoprotein at the doses at 1.0 (mg/kg) dose; type: functional; procedure, shortened: as §1
[3] = test system: Rattus norvegicus; test: Compound was evaluated in experiment 1 for Change in total cholesterol at 10 (mg/kg) dose; type: functional; procedure, shortened: as §1
[4] = test system: Rattus norvegicus; test: Compound was evaluated in experiment 1 for non High density lipoproteins at 3.0(mg/kg) dose; type: functional; procedure, shortened: as §1
[5] = test system: Rattus norvegicus; test: Compound was evaluated for the percentage change in total cholesterol in peanut oil (5.5%)-cholic acid (0.3%)-cholesterol (1.5%)-fed rats at 30 mg/kg; type: functional
[6] = test system: Rattus norvegicus; test: Compound was evaluated in experiment 1 for non High density lipoproteins at 10 (mg/kg) dose; type: functional; procedure, shortened: as §1
[7] = test system: Rattus norvegicus; test: Compound was evaluated in experiment 1 for change in non High density lipoprotein at the doses at 10 (mg/kg) dose; type: functional; procedure, shortened: as §1
[8] = test system: Rattus norvegicus; test: Compound was evaluated in experiment 1 for Change in High density lipoproteins at 3.0 (mg/kg) dose; type: functional; procedure, shortened: as §1
[9] = test system: Rattus norvegicus; test: Compound was evaluated in experiment 1 for High density lipoproteins at 10 (mg/kg) dose; type: functional; procedure, shortened: as §1
[10] = test system: Rattus norvegicus; test: Compound was evaluated in experiment 1 for Total cholesterol at 3.0 (mg/kg) dose; type: functional; design: unit not given beside the values; procedure, shortened: as §1
[11] = test system: Rattus norvegicus; test: Compound was evaluated in experiment 1 for Total cholesterol at 0.3 (mg/kg) dose; type: functional; design: unit not given beside the values; procedure, shortened: as §1
[12] = test system: Rattus norvegicus; test: Compound was evaluated in experiment 1 for change in non High density lipoprotein at the doses at 3.0 (mg/kg) dose; type: functional; procedure, shortened: as §1
[13] = test system: Rattus norvegicus; test: Compound was evaluated in experiment 1 for Change in High density lipoproteins at 0.3 (mg/kg) dose; type: functional; procedure, shortened: as §1
[14] = test system: Rattus norvegicus; test: Compound was evaluated in experiment 1 for Change in High density lipoproteins at 10 (mg/kg) dose; type: functional; procedure, shortened: as §1
[15] = test system: Rattus norvegicus; test: Compound was evaluated in experiment 1 for High density lipoproteins at 1.0 (mg/kg) dose; type: functional; procedure, shortened: as §1
[16] = test system: Rattus norvegicus; test: Compound was evaluated in experiment 1 for Change in total cholesterol at 0.3 (mg/kg) dose; type: functional; procedure, shortened: as §1
[17] = test system: Rattus norvegicus; test: Compound was evaluated in experiment 1 for change in non High density lipoprotein at the doses at 0.3 (mg/kg) dose; type: functional; procedure, shortened: as §1
[18] = test system: Rattus norvegicus; test: Compound was evaluated in experiment 1 for Change in High density lipoproteins at 1.0 (mg/kg) dose; type: functional; procedure, shortened: as §1
[19] = test system: Rattus norvegicus; test: Compound was evaluated in experiment 1 for Change in total cholesterol at 3.0 (mg/kg) dose; type: functional; procedure, shortened: as §1
[20] = test system: Rattus norvegicus; test: Compound was evaluated in experiment 1 for Total cholesterol at 10 (mg/kg) dose; type: functional; design: unit not given beside the values; procedure, shortened: as §1
[21] = test system: Rattus norvegicus; test: Compound was evaluated in experiment 1 for High density lipoproteins at 0.3 (mg/kg) dose; type: functional; procedure, shortened: as §1
[22] = species on record: Rattus norvegicus; test: Percent change in total cholesterol in peanut oil (5.5%)-, cholic acid (0.3%)-, Cholesterol (1.5%)-fed rats after a single dose.; type: functional
Procedure, shortened: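 Male Sprague-Dawley rats (200-225 g), n=5-7/group, given a single oral dose at 4 p.m. as a suspension in 1.5% CMC/0.2% Tween-20 in water (50 mg/kg); controls received vehicle alone. The rats then had free access to chow with peanut oil, cholesterol and cholic acid. At 8 a.m. next day they were bled by cardiac puncture under ether, and serum total cholesterol was measured as % change versus controls (unpaired two-tailed t-test).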

[23] = test system: Rattus norvegicus; test: Compound was evaluated in experiment 1 for non High density lipoproteins at 0.3 (mg/kg) dose; type: functional; procedure, shortened: as §1
[24] = test system: Rattus norvegicus; test: Compound was evaluated in experiment 1 for non High density lipoproteins at 1.0 (mg/kg) dose; type: functional; procedure, shortened: as §1
[25] = test system: Rattus norvegicus; test: Compound was evaluated in experiment 1 for Change in total cholesterol at 1.0 (mg/kg) dose; type: functional; procedure, shortened: as §1
[26] = Compound was evaluated for the distribution coefficient at pH 7.4; type: physicochemical; details: octanol/water, read-out: logD
[27] = target: T1, Acyl-CoA:cholesterol acyltransferase (Oryctolagus cuniculus, UniProt Q95214); test: Tested for in vitro inhibition against Acyl coenzyme A:cholesterol acyltransferase of intestinal microsomes in cholesterol-fed rabbits; design: species or system Microsome
T1 sequence (Q95214 whole entry): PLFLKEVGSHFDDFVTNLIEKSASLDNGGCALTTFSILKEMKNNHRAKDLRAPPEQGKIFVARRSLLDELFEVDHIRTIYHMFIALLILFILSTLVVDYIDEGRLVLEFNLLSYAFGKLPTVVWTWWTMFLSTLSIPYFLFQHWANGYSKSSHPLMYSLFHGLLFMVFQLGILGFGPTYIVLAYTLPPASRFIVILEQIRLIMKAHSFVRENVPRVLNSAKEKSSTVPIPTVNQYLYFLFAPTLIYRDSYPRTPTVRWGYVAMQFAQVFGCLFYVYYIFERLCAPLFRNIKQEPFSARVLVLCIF
Procedure, shortened: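 Microsomes were prepared from intestine of cholesterol-fed rabbits. ACAT activity was measured using [1-14C]oleoyl-CoA as substrate. Each determination was run in triplicate.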

[28] = test system: Rattus norvegicus; test: Compound was evaluated in experiment 1 for Total cholesterol at 1.0 (mg/kg) dose; type: functional; design: unit not given beside the values; procedure, shortened: as §1
[29] = Solubility at pH 7.4; type: physicochemical; details: buffer
[30] = Compound was evaluated for the distribution coefficient at pH 4.0; type: physicochemical; details: octanol/water
[31] = Solubility at pH 4.0; type: physicochemical; details: buffer
[32] = Solubility at 0.1 N HCl; type: physicochemical; details: read-out: S
[33] = Compound was evaluated for the distribution coefficient at pH 1.0; type: physicochemical; details: octanol/water

- logD [26]: 5.28
- IC50 [27]: 16 nM
SMILES: CC(C)c1cccc(C(C)C)c1NC(=O)NCC1(c2cccc(CN3CCN(C)CC3)c2)CCCC1
- HDL-C [1]: 12
- Change non HDL-C [2]: -36%
- Change TC [3]: -51%
- Non-HDL-C [4]: 227
- Delta TC [5]: -66%
- Non-HDL-C [6]: 135
- Change non HDL-C [7]: -55%
- Change HDL -C [8]: 8%
- HDL-C [9]: 19
- TC [10]: 239
- TC [11]: 325
- Change non HDL-C [12]: -25%
- Change HDL -C [13]: 2%
- Change HDL -C [14]: 60%
- HDL-C [15]: 15
- Change TC [16]: 3%
- Change non HDL-C [17]: 3%
- Change HDL -C [18]: 27%
- Change TC [19]: -24%
- TC [20]: 154
- HDL-C [21]: 12
- Delta TC [22]: -21%
- Non-HDL-C [23]: 313
- Non-HDL-C [24]: 195
- Change TC [25]: -33%
- TC [28]: 209

- solubility [29]: < 10 µg/mL
- logD [30]: 2.89
- solubility [31]: < 10 µg/mL
- solubility [32]: < 10 µg/mL
- logD [26]: 5.59
- logD [33]: 2.18
SMILES: CC(C)c1cccc(C(C)C)c1NC(=O)NCC1(c2ccc(N(C)C)cc2)CCCC1 [NEVANIMIBE]
- Delta TC [22]: -65%

- logD [26]: 6.05
- IC50 [27]: 16 nM
SMILES: CCCCN(CCCC)Cc1cccc(C2(CNC(=O)Nc3c(C(C)C)cccc3C(C)C)CCCC2)c1
- HDL-C [1]: 12
- Change non HDL-C [2]: -12%
- Change TC [3]: -4%
- Non-HDL-C [4]: 194
- Delta TC [5]: -63%
- Non-HDL-C [6]: 293
- Change non HDL-C [7]: -3%
- Change HDL -C [8]: 8%
- HDL-C [9]: 9
- TC [10]: 206
- TC [11]: 271
- Change non HDL-C [12]: -36%
- Change HDL -C [13]: 16%
- Change HDL -C [14]: -21%
- HDL-C [15]: 10
- Change TC [16]: -14%
- Change non HDL-C [17]: -15%
- Change HDL -C [18]: -16%
- Change TC [19]: -34%
- TC [20]: 302
- HDL-C [21]: 12
- Delta TC [22]: -25%
- Non-HDL-C [23]: 258
- Non-HDL-C [24]: 266
- Change TC [25]: -12%
- TC [28]: 276
